The values that follow come from ChEMBL document CHEMBL2380298, “Synthesis and antimicrobial activity of novel amphiphilic aromatic amino alcohols” (2013).

What all share (format): functional
The subject of assay [1] is Escherichia coli. The assay can be described thus: Bactericidal activity against Escherichia coli ATCC 11229 after 24 hrs. The settings on record: ATCC 11229, 24 h. A digest of the protocol:
(§1)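 MBC: after MIC determination, 0.1 ml from the MIC well and from two dilutions either side streaked on tryptic soy agar, incubated 24 h; MBC taken as lowest concentration giving no growth (100% kill).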

The subject of assay [2] is Staphylococcus aureus. The experiment in a line: Bactericidal activity against methicillin-resistant Staphylococcus aureus clinical isolate 257 after 24 hrs. The settings on record: isolate 257, 24 h. In outline: (§2)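 Bactericidal concentration: 0.1 ml from wells at the MIC dilution and the dilutions on either side was streaked onto tryptic soy agar and incubated 24 h. It was taken as the lowest drug concentration giving no growth (100% killing).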

The subject of assay [3] is Staphylococcus aureus. The assay can be described thus: Bactericidal activity against Staphylococcus aureus ATCC 29213 after 24 hrs. The settings on record: ATCC 29213, 24 h. In outline: as §2
The test system of assay [4] is Staphylococcus aureus. The assay can be described thus: Antimicrobial activity against methicillin-resistant Staphylococcus aureus clinical isolate 205 by broth dilution method.
Assay [5] concerns Staphylococcus aureus. The assay can be described thus: Antimicrobial activity against methicillin-resistant Staphylococcus aureus clinical isolate 235 by broth dilution method.
In another assay the test system is Pseudomonas aeruginosa. The experiment in a line: Antimicrobial activity against Pseudomonas aeruginosa ATCC 27853 by broth dilution method. Background: Dilution methods test growth across graded concentrations, often in twofold steps.
Assay [6] concerns Staphylococcus aureus. The experiment in a line: Bactericidal activity against methicillin-resistant Staphylococcus aureus clinical isolate 178 after 24 hrs. The settings on record: isolate 178, 24 h. A digest of the protocol: as §2
The next assay has as its system Candida albicans. The experiment in a line: Antimicrobial activity against Candida albicans ATCC 22019 by broth dilution method.
Assay [7] has as its system Staphylococcus aureus. The assay can be described thus: Bactericidal activity against methicillin-resistant Staphylococcus aureus clinical isolate 255 after 24 hrs. The settings on record: isolate 255, 24 h. A digest of the protocol:
as §2

The subject of assay [8] is Staphylococcus aureus. The experiment in a line: Bactericidal activity against methicillin-resistant Staphylococcus aureus clinical isolate 235 after 24 hrs. To be noted: isolate 235, 24 h. In outline:
as §2

Assay [9] relates to Staphylococcus aureus. The experiment in a line: Antimicrobial activity against methicillin-resistant Staphylococcus aureus clinical isolate 225 by broth dilution method.
The subject of assay [10] is Staphylococcus aureus. The experiment in a line: Bactericidal activity against methicillin-resistant Staphylococcus aureus clinical isolate 231 after 24 hrs. To be noted: isolate 231, 24 h. In outline:
as §2

The test system of assay [11] is Staphylococcus aureus. The assay can be described thus: Bactericidal activity against methicillin-resistant Staphylococcus aureus clinical isolate 238 after 24 hrs. To be noted: isolate 238, 24 h. A digest of the protocol:
as §2

Assay [12] relates to Staphylococcus aureus. The assay can be described thus: Bactericidal activity against methicillin-resistant Staphylococcus aureus clinical isolate 259 after 24 hrs. To be noted: isolate 259, 24 h. In outline:
as §2

For assay [13], the system named is Staphylococcus aureus. The experiment in a line: Antimicrobial activity against Staphylococcus aureus ATCC 29213 by broth dilution method. To be noted: for MIC: Staphylococcus aureus, ATCC 29213.
The subject of a further assay is Candida tropicalis. The assay can be described thus: Antimicrobial activity against Candida tropicalis ATCC 750 by broth dilution method.
Assay [14] has as its system Staphylococcus aureus. The experiment in a line: Antimicrobial activity against methicillin-resistant Staphylococcus aureus clinical isolate 227 by broth dilution method.
The test system of assay [15] is Staphylococcus aureus. The experiment in a line: Antimicrobial activity against methicillin-resistant Staphylococcus aureus clinical isolate 231 by broth dilution method.
The subject of assay [16] is Staphylococcus aureus. The assay can be described thus: Antimicrobial activity against methicillin-resistant Staphylococcus aureus clinical isolate 260 by broth dilution method.
The test system of assay [17] is Staphylococcus aureus. The assay can be described thus: Antimicrobial activity against methicillin-resistant Staphylococcus aureus clinical isolate 255 by broth dilution method.
Assay [18] concerns Staphylococcus aureus. The experiment in a line: Antimicrobial activity against methicillin-resistant Staphylococcus aureus clinical isolate 232 by broth dilution method.
Assay [19] concerns Staphylococcus aureus. The experiment in a line: Antimicrobial activity against methicillin-resistant Staphylococcus aureus clinical isolate 212 by broth dilution method.
For assay [20], the system named is Staphylococcus aureus. The experiment in a line: Antimicrobial activity against methicillin-resistant Staphylococcus aureus clinical isolate 195 by broth dilution method.
Assay [21] has as its system Staphylococcus aureus. The experiment in a line: Antimicrobial activity against methicillin-resistant Staphylococcus aureus clinical isolate by broth dilution method.
Assay [22] concerns Staphylococcus aureus. The assay can be described thus: Antimicrobial activity against methicillin-resistant Staphylococcus aureus clinical isolate 264 by broth dilution method.
Assay [23] concerns Staphylococcus aureus. The experiment in a line: Antimicrobial activity against methicillin-resistant Staphylococcus aureus clinical isolate 176 by broth dilution method.
Assay [24] has as its system Staphylococcus aureus. The assay can be described thus: Antimicrobial activity against methicillin-resistant Staphylococcus aureus clinical isolate 238 by broth dilution method.
The subject of assay [25] is Staphylococcus aureus. The experiment in a line: Antimicrobial activity against methicillin-resistant Staphylococcus aureus clinical isolate 236 by broth dilution method.
Assay [26] relates to Staphylococcus aureus. The experiment in a line: Antimicrobial activity against methicillin-resistant Staphylococcus aureus clinical isolate 237 by broth dilution method.
Assay [27] has as its system Staphylococcus epidermidis. The assay can be described thus: Antimicrobial activity against Staphylococcus epidermidis ATCC 12228 by broth dilution method. The settings on record: for MIC: Staphylococcus epidermidis, ATCC 12228.
Assay [28] relates to Staphylococcus aureus. The assay can be described thus: Bactericidal activity against methicillin-resistant Staphylococcus aureus clinical isolate 236 after 24 hrs. To be noted: isolate 236, 24 h. In outline: as §2
Assay [29] concerns Staphylococcus aureus. The assay can be described thus: Antimicrobial activity against methicillin-resistant Staphylococcus aureus clinical isolate 207 by broth dilution method.
Assay [30] relates to Staphylococcus aureus. The assay can be described thus: Antimicrobial activity against methicillin-resistant Staphylococcus aureus clinical isolate 257 by broth dilution method.
The subject of a further assay is Nakaseomyces glabratus. The experiment in a line: Antimicrobial activity against Candida glabrata ATCC 18804 by broth dilution method.
The test system of assay [31] is Staphylococcus aureus. The experiment in a line: Bactericidal activity against methicillin-resistant Staphylococcus aureus clinical isolate 264 after 24 hrs. To be noted: isolate 264, 24 h. In outline: as §2
A further assay relates to Candida parapsilosis. The assay can be described thus: Antimicrobial activity against Candida parapsilosis ATCC 90030 by broth dilution method. The settings on record: Lodderomyces parapsilosis.
The test system of assay [32] is Escherichia coli. The assay can be described thus: Antimicrobial activity against Escherichia coli ATCC 11229 by broth dilution method. The settings on record: for MIC: Escherichia coli, ATCC 11229.
For assay [33], the system named is Staphylococcus aureus. The assay can be described thus: Bactericidal activity against methicillin-resistant Staphylococcus aureus clinical isolate 232 after 24 hrs. To be noted: isolate 232, 24 h. A digest of the protocol: as §2
The test system of assay [34] is Staphylococcus aureus. The assay can be described thus: Antimicrobial activity against methicillin-resistant Staphylococcus aureus clinical isolate 215 by broth dilution method.
The subject of assay [35] is Staphylococcus aureus. The assay can be described thus: Bactericidal activity against methicillin-resistant Staphylococcus aureus clinical isolate 212 after 24 hrs. The settings on record: isolate 212, 24 h. In outline:
as §2

For assay [36], the system named is Staphylococcus aureus. The assay can be described thus: Antimicrobial activity against methicillin-resistant Staphylococcus aureus clinical isolate 218 by broth dilution method.
Assay [37] concerns Staphylococcus aureus. The assay can be described thus: Bactericidal activity against methicillin-resistant Staphylococcus aureus clinical isolate 260 after 24 hrs. To be noted: isolate 260, 24 h. A digest of the protocol:
as §2

The subject of assay [38] is Staphylococcus aureus. The assay can be described thus: Antimicrobial activity against methicillin-resistant Staphylococcus aureus clinical isolate 178 by broth dilution method.
The subject of assay [39] is Staphylococcus epidermidis. The experiment in a line: Bactericidal activity against Staphylococcus epidermidis ATCC 12228 after 24 hrs. To be noted: ATCC 12228, 24 h. In outline: as §1
Assay [40] concerns Staphylococcus aureus. The assay can be described thus: Bactericidal activity against methicillin-resistant Staphylococcus aureus clinical isolate 237 after 24 hrs. The settings on record: isolate 237, 24 h. A digest of the protocol: as §2
Assay [41] relates to Staphylococcus aureus. The experiment in a line: Antimicrobial activity against methicillin-resistant Staphylococcus aureus clinical isolate 259 by broth dilution method.

Regarding `CCCCCCCCCCOc1ccc(CNC(CO)(CO)CO)cc1.Cl`, the MBC was determined as 32 µg/mL in the assay with Escherichia coli [1]; 8 µg/mL in the assay with Staphylococcus aureus [2]; 8 µg/mL against Staphylococcus aureus [3]; 128 µg/mL against Staphylococcus aureus [6]; 8 µg/mL with Staphylococcus aureus [7]; 4 µg/mL in the assay on Staphylococcus aureus [8]. Besides, the MBC was 8 µg/mL against Staphylococcus aureus [10]; 8 µg/mL in the assay on Staphylococcus aureus [11]; 4 µg/mL in the assay with Staphylococcus aureus [12]; 4 µg/mL against Staphylococcus aureus [28]; 2 µg/mL in the assay with Staphylococcus aureus [31]; 32 µg/mL against Staphylococcus aureus [33]. Also, the minimum bactericidal concentration (MBC) against Staphylococcus aureus [35] is 128 µg/mL; with Staphylococcus aureus [37], 16 µg/mL; in [39], 8 µg/mL; against Staphylococcus aureus [40], 16 µg/mL. For the same compound, the MIC is 8 µg/mL in the assay on Staphylococcus aureus [4]; 4 µg/mL against Staphylococcus aureus [5]; 16 µg/mL in the assay on Pseudomonas aeruginosa; 4 µg/mL against Candida albicans; 8 µg/mL in the assay with Staphylococcus aureus [9]; 8 µg/mL with Staphylococcus aureus [13]. The minimal inhibitory concentration (MIC) in the assay on Candida tropicalis amounted to 8 µg/mL; in the assay with Staphylococcus aureus [14] it was 4 µg/mL; against Staphylococcus aureus [15] it was 8 µg/mL; against Staphylococcus aureus [16], 8 µg/mL; in the assay on Staphylococcus aureus [17] it was 4 µg/mL; against Staphylococcus aureus [18], 16 µg/mL. The MIC was 8 µg/mL in the assay on Staphylococcus aureus [19]; 8 µg/mL against Staphylococcus aureus [20]; 2 µg/mL against Staphylococcus aureus [22]; 8 µg/mL against Staphylococcus aureus [23]; 8 µg/mL in the assay with Staphylococcus aureus [24]; 4 µg/mL in the assay with Staphylococcus aureus [25]. Besides, the MIC in the assay on Staphylococcus aureus [26] is 16 µg/mL; in assay [27], 4 µg/mL; in the assay with Staphylococcus aureus [29], 8 µg/mL; against Staphylococcus aureus [30], 4 µg/mL; with Nakaseomyces glabratus it was 2 µg/mL; in the assay with Candida parapsilosis, 8 µg/mL. Further, the minimum inhibitory concentration (MIC) against Escherichia coli [32] is 32 µg/mL; in the assay on Staphylococcus aureus [34], 4 µg/mL; in the assay on Staphylococcus aureus [36] it was 4 µg/mL; in the assay with Staphylococcus aureus [38], 8 µg/mL; in the assay on Staphylococcus aureus [41], 4 µg/mL. The “-logMIC” value in the assay on Staphylococcus aureus [13] amounted to 4.7; in the assay with Staphylococcus aureus [21] it was 4.842; in assay [27] it was 5; with Escherichia coli [32], 4.1. In the assay on Staphylococcus aureus [21] (Staphylococcus aureus), the MIC50 was 8 µg/mL. This compound also returned an MIC90 against Staphylococcus aureus [21] (Staphylococcus aureus) of 8 µg/mL.

For `CCCCOc1ccc(CNC(CO)(CO)CO)cc1.Cl`, the minimal inhibitory concentration (MIC) in the assay on Pseudomonas aeruginosa was 512 µg/mL; against Staphylococcus aureus [13], 1020 µg/mL; in the assay with Candida tropicalis, above 512 µg/mL; in [27], 512 µg/mL; against Nakaseomyces glabratus it was 512 µg/mL; with Candida parapsilosis it was above 512 µg/mL. The same compound yielded an MIC in the assay with Escherichia coli [32] of 1020 µg/mL. The “-logMIC” value in the assay with Staphylococcus aureus [13] was determined as 2.49; in [27] it was 2.79; with Escherichia coli [32] it was 2.49.

Turning to `CCCCCCOc1ccc(CNC(CO)(CO)CO)cc1.Cl`, the minimal inhibitory concentration (MIC) was 512 µg/mL against Pseudomonas aeruginosa; 128 µg/mL against Staphylococcus aureus [13]; above 512 µg/mL with Candida tropicalis; 128 µg/mL in assay [27]; 256 µg/mL against Nakaseomyces glabratus; above 512 µg/mL in the assay with Candida parapsilosis. This compound registered a minimal inhibitory concentration (MIC) with Escherichia coli [32] of 256 µg/mL. Moreover, the “-logMIC” value is on record as 3.45 in the assay with Staphylococcus aureus [13], 3.43 in [27] and 3.13 in the assay on Escherichia coli [32].

The term MBC denotes the lowest tested concentration that kills the bacteria rather than only halting them. For orientation: MIC means the least concentration at which growth counts as inhibited. Higher therefore signals a less susceptible organism. The term MIC50 denotes an inhibitory concentration at the 50% level, which refers to growth in some studies and to a panel of isolates in others. A high value points to weaker potency. The term MIC90 denotes the lowest concentration that inhibits either 90% of growth or 90% of the strains tested, depending on the study. High values mean lower susceptibility, low ones higher susceptibility.
